Laboratory results from publication PMC5653211 (Journal of medicinal chemistry, 2017).

What was measured:
α7 nAChR [1] = target: T1, α7 nAChR (Homo sapiens, UniProt P36544); experiment: PAM-potentiated α7 responses, co-application with 10 µM 1; type: cell-based; conditions: for Potentiation by 1: co-applied with 10 µM 1
Method in brief: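 Human α7 nAChR in Xenopus laevis oocytes, two-electrode voltage clamp. Test compound at 10, 30 or 100 µM co-applied with 10 µM positive allosteric modulator. Net charge normalized to 60 µM ACh controls in the same cells; at least four cells (± S.E.M.). Desensitization: 60 µM ACh responses recorded before and after test compound application, 210 s traces, averaged over 8 cells and normalized to pre-application ACh controls.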

α7 nAChR [2] = target: T1, α7 nAChR; type: cell-based; conditions: for Response when applied alone, of the control ACh response: concentrations of Figure 4, 60 µM ACh control; for α7 activation / partial agonism: compound applied alone
Method in brief: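 Two-electrode voltage clamp on Xenopus laevis oocytes expressing human α7 nAChR. Test compound applied alone at 10, 30, 100, 300 µM and 1 mM; one comparator was tested only up to 300 µM. Response taken as net charge normalized to 60 µM ACh applied alone.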

α7 nAChR [3] = target: T1, α7 nAChR; experiment: Inhibition of α7 ACh-evoked responses, co-application with 60 µM ACh; type: cell-based; conditions: range 0.3–100 µM; co-applied with 60 µM ACh
Method in brief: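 Xenopus laevis oocytes expressing human α7 nAChR, two-electrode voltage clamp. Test compound co-applied with 60 µM ACh at 0.3, 1, 3, 10, 30, 100 […] µM. Net charge normalized to responses to 60 µM ACh applied alone. Each point is the mean of at least four cells (± S.E.M.); IC50 values come from the inhibition concentration-response curve.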

[4] = Hydrolytic stability in water and Ringer's buffer by 1H-NMR; type: physicochemical; conditions: water, room temperature (~ 25 °C), 3 h, 19 h and up to 60 days
[5] = target: human heteromeric nicotinic receptor α4β2 (Homo sapiens, UniProt P17787+P43681); type: cell-based
muscle type human nAChR = muscle type human nAChR (Homo sapiens, UniProt P02708+Q07001); experiment: Activation and ACh competition at muscle type nAChR, oocyte voltage clamp; type: cell-based
[6] = target: ganglionic α3β4 human nAChR (Homo sapiens, UniProt P30926+P32297); experiment: Activation and ACh competition at ganglionic α3β4 nAChR, oocyte voltage clamp; type: cell-based

| Structure (SMILES) | Potentiated responses relative to the corresponding ones for 7 (α7 nAChR [1]; at 10, 30, and 100 µM + 10 µM 1) | Potentiation by 1 (α7 nAChR [1]) | Response when applied alone, of the control ACh response (α7 nAChR [2]) | α7 activation / partial agonism (α7 nAChR [2]) | Inhibition of α7 ACh responses (α7 nAChR [3]) | PAM response enhancement compared to the parent compound 4 (α7 nAChR [1]) [fold] | Reversibility of desensitization (α7 nAChR [1]; 100 µM 7 for 30s, then 10 µM PNU120596, subsequent 60 µM ACh response) | Potentiated response relative to the response to compound applied alone (α7 nAChR [1]; coapplication with 10 µM 1) | Response compared to the control ACh response (α7 nAChR [1]; coapplication with 10 µM 1, over 10-100 µM compound) [fold] | Hydrolytic stability, 1H-NMR spectra vs time zero [4] | Agonism [5] | Activation (muscle type human nAChR; 30 µM compound) | Antagonism (muscle type human nAChR; co-application with 30 µM ACh) | Activation ([6]; 30 µM compound) | Antagonism ([6]; co-application with 100 µM ACh) |
| --- | --- | --- | --- | --- | --- | --- | --- | --- | --- | --- | --- | --- | --- | --- | --- |
| CC[N+]1(CC)CCN(c2ccccc2)CC1 [compound 4, N,N-diethyl-N’-phenylpiperazine, reference compound] | half or less | modest potentiation | less than 10% |  |  |  |  |  |  |  |  |  |  |  |  |
| CCN1CCN(c2ccccc2)CC1 [compound 5, N-phenyl N’-ethyl piperazine] |  | failed to show significant potentiated responses | less than 10% | no activation | lacked the ability to inhibit |  |  |  |  |  |  |  |  |  |  |
| CC[S+]1CCN(c2ccccc2)CC1.O=S(=O)([O-])C(F)(F)F [compound 7, 1-ethyl-4-phenylthiomorpholin-1-ium trifluoromethane sulfonate] |  |  | less than 10% | virtually no activation |  | 4 | readily reversible | 2–3 orders of magnitude | 3 to 25 | no differences in the spectra | failed to show agonism | failed to produce measureable activation | weak antagonism | failed to produce measureable activation | weak antagonism |
